# pIC50: −log10 of the molar value. The source made the active and inactive calls. No cut-off for these calls is given here.
# Tests used:
# PC-3 [1] = experiment: Antiproliferative activity against human PC3 cells at 50 uM after 48 hrs by SRB assay; format: functional; conditions: PC-3, 48 h, read-out: GI
# PC-3 [2] = experiment: Antiproliferative activity against human PC3 cells at 1 uM after 48 hrs by SRB assay; format: functional; conditions: PC-3, 48 h, read-out: GI
# Outline: (§1)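 Cells kept in RPMI-1640 with 2 mM glutamine, 10% FBS, penicillin/streptomycin, 37°C, 5% CO2. Seeded and grown 24 h, then test material in complete medium added and incubated 48 h. Fixed with cold TCA 1 h at 4°C, stained with 0.4% SRB in 1% acetic acid for 30 min, dye dissolved in 10 mM Tris pH 10.4, OD read at 540 nm.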
# A549 [3] = experiment: Antiproliferative activity against human A549 cells at 1 uM after 48 hrs by SRB assay; format: functional; conditions: A549, 48 h, read-out: GI; outline: as §1
# A549 [4] = experiment: Antiproliferative activity against human A549 cells at 50 uM after 48 hrs by SRB assay; format: functional; conditions: A549, 48 h, read-out: GI
# MCF7 [5] = experiment: Induction of apoptotic bodies formation in human MCF7 cells at 50 nM after 24 hrs by DAPI staining based immunofluorescence microscopy; format: functional, cell-based
# [6] = biological target: T1, Epidermal growth factor receptor (Homo sapiens, UniProt P00533); experiment: Inhibition of recombinant EGFR (unknown origin) using poly (Glu4, Tyr) as substrate assessed as inhibition at 30 uM after 60 mins by ADP-glo kinase assay
# T1 sequence (P00533 whole entry): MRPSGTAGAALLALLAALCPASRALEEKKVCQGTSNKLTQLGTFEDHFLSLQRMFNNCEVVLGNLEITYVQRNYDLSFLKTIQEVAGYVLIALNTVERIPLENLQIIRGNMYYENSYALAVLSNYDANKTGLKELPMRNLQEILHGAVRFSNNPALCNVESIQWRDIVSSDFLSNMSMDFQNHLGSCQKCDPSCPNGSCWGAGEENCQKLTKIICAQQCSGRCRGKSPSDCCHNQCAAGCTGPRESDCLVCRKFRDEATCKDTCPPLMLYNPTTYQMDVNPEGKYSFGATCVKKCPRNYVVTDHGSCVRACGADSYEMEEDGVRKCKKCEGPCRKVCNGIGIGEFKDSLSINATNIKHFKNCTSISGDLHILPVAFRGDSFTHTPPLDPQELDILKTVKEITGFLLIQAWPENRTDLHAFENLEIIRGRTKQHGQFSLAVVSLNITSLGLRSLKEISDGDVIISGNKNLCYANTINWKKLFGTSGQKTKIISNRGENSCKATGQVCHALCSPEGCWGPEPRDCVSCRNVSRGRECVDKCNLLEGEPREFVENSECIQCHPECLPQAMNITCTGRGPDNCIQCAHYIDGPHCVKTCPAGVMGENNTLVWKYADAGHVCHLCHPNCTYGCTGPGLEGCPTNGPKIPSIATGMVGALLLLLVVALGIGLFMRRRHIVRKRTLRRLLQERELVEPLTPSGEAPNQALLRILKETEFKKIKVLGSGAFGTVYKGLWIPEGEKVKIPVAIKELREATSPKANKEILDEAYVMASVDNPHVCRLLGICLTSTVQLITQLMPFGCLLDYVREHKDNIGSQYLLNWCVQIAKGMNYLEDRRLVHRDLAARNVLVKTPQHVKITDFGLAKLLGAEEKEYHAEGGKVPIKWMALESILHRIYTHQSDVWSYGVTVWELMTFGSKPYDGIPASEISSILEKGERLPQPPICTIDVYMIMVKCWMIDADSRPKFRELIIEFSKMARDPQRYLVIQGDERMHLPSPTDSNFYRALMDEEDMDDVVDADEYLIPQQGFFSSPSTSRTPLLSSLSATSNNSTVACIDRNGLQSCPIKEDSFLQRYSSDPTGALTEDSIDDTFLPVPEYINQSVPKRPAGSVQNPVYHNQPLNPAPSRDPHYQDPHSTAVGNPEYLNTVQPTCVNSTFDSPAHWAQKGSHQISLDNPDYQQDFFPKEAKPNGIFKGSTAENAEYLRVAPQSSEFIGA
# [7] = biological target: T1, Epidermal growth factor receptor; experiment: Inhibition of recombinant EGFR (unknown origin) using poly (Glu4, Tyr) as substrate assessed as inhibition at 10 uM after 60 mins by ADP-glo kinase assay
# [8] = biological target: T1, Epidermal growth factor receptor; experiment: Inhibition of recombinant EGFR (unknown origin) using poly (Glu4, Tyr) as substrate after 60 mins by ADP-glo kinase assay
# Outline: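 ADP-Glo luminescent assay. Each reaction held 30 ng recombinant EGFR, 5 µM ATP and 0.2 µg/µl poly(Glu4,Tyr) in tyrosine kinase buffer with a compound dilution; 60 min at ambient temperature. Stopped with ADP-Glo reagent (40 min), then kinase detection reagent, luminescence read after 30 min. Blank (no enzyme) subtracted; activity expressed as % of the 0 µM reaction. Dilutions run in duplicate.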
# [9] = biological target: T1, Epidermal growth factor receptor; experiment: Inhibition of recombinant EGFR (unknown origin) using poly (Glu4, Tyr) as substrate assessed as inhibition at 1 uM after 60 mins by ADP-glo kinase assay
# [10] = biological target: T1, Epidermal growth factor receptor; experiment: Inhibition of recombinant EGFR (unknown origin) using poly (Glu4, Tyr) as substrate assessed as inhibition at 100 uM after 60 mins by ADP-glo kinase assay
# MCF7 [11] = experiment: Antiproliferative activity against human MCF7 cells at 1 uM after 48 hrs by SRB assay; format: functional; conditions: MCF7, 48 h, read-out: GI; outline: as §1
# MCF7 [12] = experiment: Antiproliferative activity against human MCF7 cells at 50 uM after 48 hrs by SRB assay; format: functional; conditions: MCF7, 48 h, read-out: GI
# HCT-116 [13] = experiment: Antiproliferative activity against human HCT116 cells at 20 uM after 48 hrs by SRB assay; format: functional; conditions: HCT-116, 48 h, read-out: GI
# Outline: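 Cells kept in RPMI-1640 with 2mM glutamine, 10% FBS, streptomycin and penicillin at 37°C, 5% CO2. Seeded cells grown 24 h, then exposed to compound in complete medium for 48 h. Fixed with cold TCA 1 h at 4°C, stained with 0.4% SRB 30 min, bound dye dissolved in 10mM Tris pH 10.4, OD read at 540 nm. Blank-subtracted percent growth inhibition taken against untreated cells as 100%.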
# HCT-116 [14] = experiment: Antiproliferative activity against human HCT116 cells at 50 uM after 48 hrs by SRB assay; format: functional; conditions: HCT-116, 48 h, read-out: GI
compound,measurement,setting,value
CC(=O)O[C@H]1C(=O)[C@@]2(C)[C@H]([C@H](OC(=O)c3ccccc3)[C@]3(O)C[C@H](OC(=O)[C@H](O)[C@@H](NC(=O)c4ccccc4)c4ccccc4)C(C)=C1C3(C)C)[C@]1(OC(C)=O)CO[C@@H]1C[C@@H]2O [PACLITAXEL],inhibition of growth at 50 µM,PC-3 [1],72%
same,inhibition of growth at 1 µM,PC-3 [2],72%
same,inhibition of growth at 1 µM,A549 [3],78%
same,inhibition of growth at 50 µM,A549 [4],78%
same,Activity,MCF7 [5],Active
CCCCOC(=O)c1c(-c2ccccc2)nn2ccccc12,inhibition,[6],51%
same,inhibition,[7],37%
same,pIC50,[8],4.63
same,inhibition,[9],16%
same,inhibition,[10],72%
COc1cccc2c1C(=O)c1c(O)c3c(c(O)c1C2=O)C[C@@](O)(C(=O)CO)C[C@@H]3O[C@H]1C[C@H](N)[C@H](O)[C@H](C)O1 [DOXORUBICIN],inhibition of growth at 1 µM,MCF7 [11],62%
same,inhibition of growth at 50 µM,MCF7 [12],62%
O=c1[nH]cc(F)c(=O)[nH]1 [FLUOROURACIL],inhibition of growth at 20 µM,HCT-116 [13],58%
same,inhibition of growth at 50 µM,HCT-116 [14],58%

# Reference: ChEMBL document CHEMBL4002564, “Design, synthesis and cytotoxicity studies of novel pyrazolo[1, 5-a]pyridine derivatives” (Eur J Med Chem, 2017)
